Source: PubChem
An excerpt weighted towards active compounds, which were near 2.2% of everything screened.
E-sel inducer – E-selectin induction in HUVECs, primary screen, imaging, HUVEC, immunofluorescence imaging, single point | P16581 | normalized: neutral wells 0, TNF-alpha wells 100 | activation, % at 7.58 µM | 260,000 tested, 0.37% active;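 active = mean E-selectin-positive cell signal at least 10% of the positive control, reached in at least 60% of replicates, without over 20% cell loss; inconclusive = no rule given, readout overlaps actives, possibly toxicity-flagged; inactive = the rest, including those meeting only one limit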
Target sequence (P16581 whole entry, looked up): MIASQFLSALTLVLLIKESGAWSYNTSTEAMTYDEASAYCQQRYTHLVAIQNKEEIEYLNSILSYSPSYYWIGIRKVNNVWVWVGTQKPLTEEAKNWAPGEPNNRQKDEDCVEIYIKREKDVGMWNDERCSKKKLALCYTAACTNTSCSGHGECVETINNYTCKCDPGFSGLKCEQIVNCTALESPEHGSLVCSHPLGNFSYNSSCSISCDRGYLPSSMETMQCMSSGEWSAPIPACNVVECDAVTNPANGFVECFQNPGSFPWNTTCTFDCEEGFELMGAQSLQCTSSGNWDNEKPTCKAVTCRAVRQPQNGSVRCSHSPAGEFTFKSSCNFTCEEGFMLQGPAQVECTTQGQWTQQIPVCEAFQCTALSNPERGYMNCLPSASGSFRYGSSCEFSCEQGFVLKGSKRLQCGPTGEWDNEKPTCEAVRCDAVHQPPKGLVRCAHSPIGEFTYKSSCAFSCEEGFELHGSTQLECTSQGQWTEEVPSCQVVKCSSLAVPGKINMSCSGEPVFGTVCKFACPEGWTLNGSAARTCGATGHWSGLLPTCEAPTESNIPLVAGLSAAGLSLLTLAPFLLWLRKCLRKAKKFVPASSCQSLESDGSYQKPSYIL
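Read-out: % PE-positive cells | Test system: HUVEC | Doses: One compound dose added by pin transfer | Buffer or medium: EGM-2 over gelatin coat | Signal: Immunofluorescence imaging | Benchmarks: TNF-alpha, DMSO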
DENV2 CPE – inhibitors of DENV2 cytopathic effect, primary screen, cell-based, plate reader, single concentration; DENV2-infected cells, cytopathic effect rescue; CPE inhibition, % at 9.99 µM; 350,000 tested, 1.7% active; in the data active = CPE inhibition above about 20%, passing the limit was not always enough; inconclusive = no clear call, values can overlap the other calls; tested in BHK-21 cells;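 also: 0% = median of neutral control wells and 100% = median of positive control wells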
Statin myotox sup – suppressors of statin myotoxicity in C2C12 myotubes, primary screen, cell-based, single point, plate reader. C2C12 myotubes + simvastatin, ATP luminescence, 48 h; scaled: DMSO 0, geranylgeraniol control 100. rescue of ATP level, % at 7.49 µM. 330,000 tested, 0.78% active. AID 602340, 2012;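 active = mean ATP rescue above about 67%, or every replicate alone reaching that limit, limit read from the data, passing the limit was not always enough; inconclusive = no clear call, values can overlap the other calls; inactive = mean under the limit and some replicate under it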;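 also: myotubes were challenged with 10 µM simvastatin during compound exposure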
Active calls of the source: *; ? = inconclusive; / = no result given; ! = not active in a repeat.

SMILES | E-sel inducer | DENV2 CPE | Statin myotox sup
CCC(=O)Nc1cccc(-c2nc3ccc(C)cc3o2)c1 | 2 | -6 | -8
Cc1ccc(NC(=O)C2CCCN(S(=O)(=O)c3cnc[nH]3)C2)cc1C (centres undefined) | / | 4 | -4
CC(C)n1c(SCc2ccccc2F)nc2c1c(=O)n(C)c(=O)n2C | / | -11 | 3
O=C1CC(N2CCN(c3ccccc3)CC2)C(=O)N1c1cccc(Br)c1 (centres undefined) | / | 3 | 17
CO[C@H]1CN(C)C(=O)c2cc(NC(C)=O)ccc2OC[C@@H](C)N(Cc2cncnc2)C[C@@H]1C | 0 | -1 | -8
C[C@@H]1CN([C@@H](C)CO)S(=O)(=O)c2ccc(/C=C/c3ccccc3)cc2O[C@@H]1CN(C)C(=O)Nc1ccc(F)cc1 | 0 | 5 | 15
COc1ccc(S(=O)(=O)Nc2ccc3c(c2)C(=O)N([C@H](C)CO)C[C@H](C)[C@H](CN(C)S(=O)(=O)c2ccc(Cl)cc2)OCCCC[C@@H](C)O3)cc1 | 0 | -16 | /
CC1Cc2ccccc2N1C(=O)CSc1nnc(Cc2ccccc2)n1CCc1ccccc1 (centres undefined) | / | / | 113*
COc1cccc(OCc2cc(C(=O)N(C)CCC3CCCCO3)no2)c1 (centres undefined) | 0 | 39* | 4
C[C@H]1CN([C@@H](C)CO)C(=O)c2cc(C#CC3CC3)cnc2O[C@H]1CN(C)C(=O)C1CCCCC1 | 0 | / | 62
COc1ccc(CNC(=O)C2CCCN(S(=O)(=O)c3ccc4c(c3)CCCN4C(C)=O)C2)cc1 (centres undefined) | / | -5 | 120*
Fc1ccc(NC(=S)N2CCCC2)cc1Cl | 0 | / | /
CCC(=O)N1CC2(C1)[C@@H](c1ccc(-c3ccc(F)cc3)cc1)[C@@H](CO)N2C(=O)CC | 0 | 4 | /
COc1ccc(OCC(O)CNC(=O)c2ccccc2)cc1 (centres undefined) | 77* | 4 | /
O=C(C[C@H]1CC[C@H]2[C@@H](COC[C@H](O)CN2C(=O)c2ccccc2F)O1)N1CCOCC1 | 0 | -9 | 4
O=C1CSC(c2cn(-c3ccccc3)nc2-c2ccccc2)N1Cc1ccco1 (centres undefined) | / | / | 74*
Cc1ccc2c(c1)NC(C(C)(C)C)CO2 (centres undefined) | / | / | 115*
Cc1noc(C)c1NC(=O)N(C)C[C@H]1Oc2ccc(NC(=O)Nc3ccc(F)cc3)cc2CC(=O)N([C@@H](C)CO)C[C@@H]1C | 0 | 8 | -27
COCC#Cc1cnc2c(c1)C(=O)N([C@@H](C)CO)C[C@H](C)[C@@H](CN(C)C(=O)CCN1CCCCC1)O2 | 0 | -3 | 3
CS(=O)(=O)N1CC(=O)N2[C@H](CO)[C@H](c3ccc(C#Cc4ccccc4)cc3)[C@@H]2C1 | 0 | 6 | /
C[C@@H]1CN([C@H](C)CO)S(=O)(=O)c2ccc(-c3ccc(F)cc3)cc2O[C@H]1CN(C)C(=O)Nc1ccccc1F | 0 | -8 | -81
CCCCNC(=O)c1nn2c(C(F)(F)F)cc(-c3ccccc3)nc2c1Br | / | 38* | -55
COc1ccc(-c2ccc(CN3C(C(C)C)C(=O)N(Cc4cn(CCC5OCCO5)nn4)CCS3(=O)=O)cc2)cc1OC (centres undefined) | 0 | -2 | -2
N#CCc1c(C#N)c(N)nc(N2CCN(C=O)CC2)c1C#N | / | -1 | /
COc1ccc(OCC(O)CNC(=O)c2ccc(C)cc2)cc1 (centres undefined) | / | 14 | /
SMILES | E-sel inducer | DENV2 CPE | Statin myotox sup
COc1cnc(-c2ccccn2)nc1Sc1ccc(Cl)cc1 | / | / | -3
CNC(=O)C[C@H]1CC[C@H]2[C@H](COc3ccc(NC(=O)c4ccc(OC)cc4)cc3C(=O)N2C)O1 | 0 | 10 | -5
COCC(=O)N(C)[C@H]1C[C@H]2c3cc(-c4ccccc4)ccc3CCN2C(=O)[C@H]1[C@H](C)O | -1 | -5 | 0
COc1ccc(/C=C/C(=O)Nc2ccc(OC)nc2)cc1 | / | 4 | 84*
COc1ccccc1NC(=O)N1CCCCN2[C@@H](CO)[C@@H](c3ccc(C#CC4CC4)cc3)[C@@H]2C1 | / | 3 | /
Cc1noc(C)c1NC(=O)Nc1ccc2c(c1)CC(=O)N([C@H](C)CO)C[C@H](C)[C@H](CN(C)S(=O)(=O)c1ccccc1)O2 | 47* | -4 | -20
c1ccc(-c2ccccc2OCCOCCN2CCNCC2)cc1 | 39* | -7 | /
C[C@@H]1CN([C@H](C)CO)C(=O)Cc2cc(NS(=O)(=O)c3ccc(Cl)cc3)ccc2O[C@H]1CN(C)CC1CCCCC1 | -11 | -3 | 124*
CCC(=O)Nc1ccc2c(c1)OC[C@H](C)N(Cc1ccccc1C(=O)O)C[C@@H](C)[C@@H](OC)CN(C)C2=O | 0 | 2 | 5
COCc1cn(CC[C@@H]2CC[C@H](NC(=O)c3ccc(F)cc3)[C@H](CO)O2)nn1 | 0 | 0 | 14
CN(C)C(=O)c1ccc(-c2ccccc2[C@@H]2[C@@H](CO)N(C(=O)C3CCCCC3)[C@H]2C#N)cc1 | 0 | 29* | /
C[C@H](CO)N1C[C@H](C)[C@H](CN(C)C(=O)Nc2ccccc2)Oc2c(NC(=O)C3CCOCC3)cccc2C1=O | 6 | 15 | 25
CCCNC(=O)N1CC2(C1)[C@H](c1ccccc1)[C@H](CO)N2C(=O)c1cccnc1 | 0 | 9 | /
C[C@@H]1CCCCO[C@@H](CN(C)C(=O)C2CCCCC2)[C@@H](C)CN([C@H](C)CO)C(=O)c2cc(NC(=O)Nc3cccc4ccccc34)ccc2O1 | 0 | 22* | /
C[C@@H]1CN([C@@H](C)CO)C(=O)c2cc(NS(=O)(=O)c3cccs3)ccc2O[C@@H](C)CCCCO[C@@H]1CN(C)C(=O)CCCN(C)C | 0 | 46* | /
COc1ccc2c3c([nH]c2c1)[C@@H](CO)N(Cc1cccc(F)c1)CC31CN(Cc2ccccn2)C1 | 0 | 39* | /
CC(C)(C)C(=O)Nc1nnc(SCc2ccc(F)cc2)s1 | -2 | / | /
CCCC(=O)N1CC2(C1)CN(C(=O)C1CCCCC1)[C@@H](CO)c1[nH]c3cc(OC)ccc3c12 | 0 | 22* | /
CCCN(CC(=O)Nc1ccccc1C)C(=O)C1CCN(S(=O)(=O)c2ccc3c(c2)OCCO3)CC1 | / | -6 | 3
Cc1cc(C(=O)Nc2cccc3c2O[C@@H](CN(C)S(=O)(=O)c2ccc(F)cc2)[C@H](C)CN([C@@H](C)CO)C3=O)n(C)n1 | -11 | -1 | /
COc1ccc(-c2cc(=O)c3c(OC)c(OC)c(OC)c(OC)c3o2)cc1OC | 0 | -3 | -10
COCC(=O)N1C[C@H]2CON(C)[C@H]2C[C@H]1c1cccc(-c2ccc(C#N)cc2)c1 | 0 | -6 | -5
Cc1cc(NS(=O)(=O)c2ccc(NC(=O)c3ccc([N+](=O)[O-])s3)cc2)nc(C)n1 | 0 | -2 | 12
C[C@@H]1CCCCO[C@H](CN(C)C(=O)Nc2ccc(C(F)(F)F)cc2)[C@@H](C)CN([C@@H](C)CO)C(=O)c2cc(NC(=O)C3CCCCC3)ccc2O1 | 1 | 22* | -29
CC1C=NC(S(=O)(=O)N2CC[C@H]3[C@@H](CO)N(C)c4ccc(C#Cc5cccnc5)cc4[C@H]32)=N1 (some centres undefined) | 0 | 5 | 7
C[C@H](CO)N1C[C@H](C)[C@H](CN(C)Cc2ccc(C(=O)Nc3ccccc3N)cc2)Oc2ccc(NS(=O)(=O)c3cccs3)cc2CC1=O | 59* | -11 | -1
O=C(CC1CC1)N1CC[C@@H]2[C@@H](CO)Nc3ccc(-c4cccc(F)c4)cc3[C@@H]21 | -1 | 1 | 1
N#CCCN1CCNCC1 | / | / | 132*
COCCNC(=O)c1cc2cc3ccc(OC)cc3nc2o1 | 0 | 25* | -11
